The text below walks through data of ChEMBL document CHEMBL5712070, “Discovery of a chemical probe for the L3MBTL3 methyllysine reader domain” (Nat Chem Biol, 2013).

The target in experiment [1] is T1, Muscarinic acetylcholine receptor M1 (Homo sapiens, UniProt P11229).
T1 sequence (P11229 whole entry): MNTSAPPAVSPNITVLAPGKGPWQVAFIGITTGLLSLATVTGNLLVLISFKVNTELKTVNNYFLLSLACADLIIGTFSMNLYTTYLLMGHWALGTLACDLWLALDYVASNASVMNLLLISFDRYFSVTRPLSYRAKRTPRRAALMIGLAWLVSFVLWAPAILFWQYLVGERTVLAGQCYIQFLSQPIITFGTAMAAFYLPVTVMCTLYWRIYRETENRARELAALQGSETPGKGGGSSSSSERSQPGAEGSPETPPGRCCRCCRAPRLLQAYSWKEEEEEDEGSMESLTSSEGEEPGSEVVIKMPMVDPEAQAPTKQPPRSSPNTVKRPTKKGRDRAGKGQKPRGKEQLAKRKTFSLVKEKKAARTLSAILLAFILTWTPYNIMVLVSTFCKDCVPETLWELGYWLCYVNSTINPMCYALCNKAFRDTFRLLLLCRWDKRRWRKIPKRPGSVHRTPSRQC
As to the kind of experiment: Antagonist activity at human M1 receptor assessed as reduction in acetylcholine-induced response by Schild analysis. Particulars: read-out: pA2 (converted). The experiment is classed as functional.

The target of experiment [2] is T2, Lethal(3)malignant brain tumor-like protein 3 (Homo sapiens, UniProt Q96JM7).
T2 sequence (Q96JM7 whole entry): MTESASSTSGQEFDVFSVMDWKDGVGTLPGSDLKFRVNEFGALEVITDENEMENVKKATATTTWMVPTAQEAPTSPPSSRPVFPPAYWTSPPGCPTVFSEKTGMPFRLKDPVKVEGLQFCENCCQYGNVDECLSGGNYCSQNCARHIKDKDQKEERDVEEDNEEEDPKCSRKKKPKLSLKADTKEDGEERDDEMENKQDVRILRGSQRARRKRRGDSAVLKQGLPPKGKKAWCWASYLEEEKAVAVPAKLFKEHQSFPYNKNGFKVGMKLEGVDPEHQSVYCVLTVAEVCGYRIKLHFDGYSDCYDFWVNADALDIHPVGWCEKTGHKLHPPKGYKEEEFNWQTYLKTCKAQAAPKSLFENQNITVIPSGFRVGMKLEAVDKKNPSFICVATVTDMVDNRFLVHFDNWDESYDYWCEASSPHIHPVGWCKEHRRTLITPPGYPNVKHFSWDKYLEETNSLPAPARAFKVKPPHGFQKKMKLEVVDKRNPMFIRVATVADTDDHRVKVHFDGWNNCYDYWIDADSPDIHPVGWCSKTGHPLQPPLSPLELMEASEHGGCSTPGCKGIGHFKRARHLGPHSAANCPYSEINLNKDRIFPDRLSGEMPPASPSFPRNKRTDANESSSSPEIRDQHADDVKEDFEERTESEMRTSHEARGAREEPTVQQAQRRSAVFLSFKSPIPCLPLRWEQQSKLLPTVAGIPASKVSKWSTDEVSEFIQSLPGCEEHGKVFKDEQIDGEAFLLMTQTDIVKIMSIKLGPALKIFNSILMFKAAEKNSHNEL
In words: Binding affinity to GFP-tagged full length L3MBTL3 (unknown origin) assessed as diffusion coefficient at 0.1 uM (reference value: 0.037549815 um2/s).

The target in experiment [3] is T2, Lethal(3)malignant brain tumor-like protein 3. As to the kind of experiment: Binding affinity to GFP-3MBT tagged L3MBTL3 (unknown origin) assessed as diffusion coefficient at 0.05 uM (reference value: 0.1272 um2/s).
The target in experiment [4] is T1, Muscarinic acetylcholine receptor M1. In words: Inhibition of M1 receptor (unknown origin) by radioligand binding assay. In a few lines: (§1)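 Radioligand competition binding; the value is reported as a Ki.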
In experiment [5] the target is Muscarinic acetylcholine receptor M2 (Homo sapiens, UniProt P08172). In words: Inhibition of M2 receptor (unknown origin) by radioligand binding assay. In a few lines:
as §1

Experiment [6] in a line: Binding affinity to L3MBTL3 F387A mutant (unknown origin) by ITC assay. Set-up: species or system Homo sapiens. On the technique in general: ITC needs no label: the signal is the heat of the interaction.
In experiment [7] the target is T1, Muscarinic acetylcholine receptor M1. As to the kind of experiment: Inhibition of M1 receptor (unknown origin) by Ca2+ mobilization assay. The class given is functional. (In general: Calcium flux is commonly read through the fluorescence of an indicator in the cells.)
Experiment [8] concerns the target T2, Lethal(3)malignant brain tumor-like protein 3. In words: Inhibition of GFP-3MBT tagged L3MBTL3 (unknown origin) expressed in HEK293 cells assessed as reduction in recovery of fluorescence intensity measured up to 60 secs by FRAP assay.

Usually pKi stands for −log10 of the Ki, conventionally taken in molar units. Lower therefore signals a large Ki. Usually pKd stands for −log10 of the Kd, conventionally taken in molar units. Low readings indicate a high Kd, high ones a low Kd. As a reminder, the pIC50 is −log10 of the IC50, conventionally taken in molar units.

pIC50, pKd, pKi: −log10 of the molar value.

Muscarinic acetylcholine receptor M2, sequence (P08172 whole entry): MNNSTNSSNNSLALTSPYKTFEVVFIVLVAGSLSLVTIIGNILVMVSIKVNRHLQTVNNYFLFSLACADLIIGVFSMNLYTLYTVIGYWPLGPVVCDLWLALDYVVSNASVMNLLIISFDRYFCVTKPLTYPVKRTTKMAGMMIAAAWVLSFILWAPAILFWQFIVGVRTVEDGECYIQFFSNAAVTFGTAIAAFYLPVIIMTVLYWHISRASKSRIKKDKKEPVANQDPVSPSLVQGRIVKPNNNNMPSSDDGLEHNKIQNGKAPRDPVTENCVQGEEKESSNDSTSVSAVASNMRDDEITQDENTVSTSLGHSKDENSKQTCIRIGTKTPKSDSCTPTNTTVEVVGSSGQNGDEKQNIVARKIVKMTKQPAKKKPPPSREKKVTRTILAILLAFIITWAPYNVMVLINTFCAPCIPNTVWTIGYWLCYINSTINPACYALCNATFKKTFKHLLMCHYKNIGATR

For `O=C(c1ccc(C(=O)N2CCC(N3CCCC3)CC2)c(Nc2ccccc2)c1)N1CCC(N2CCCC2)CC1`, the Kb in experiment [1] is 2240 nM. Also, the results for the Diffusion coefficient in experiment [2] and in experiment [3] were 0.05 um2/s and 0.156 um2/s, respectively. Besides, the pKi in experiment [4] is 7.01; in experiment [5], 7.14. The compound also had a pKd in experiment [6] of 6.00. The pIC50 in experiment [7] was 5.46; in experiment [8] it was 7.30.
